From ChEMBL document CHEMBL4118256, “Second Generation of Mannich Base-Type Derivatives with in Vivo Activity against Trypanosoma cruzi” (J Med Chem, 2018)

Key:
[1] = system: Trypanosoma cruzi; experiment: Trypanocidal activity against Trypanosoma cruzi IRHOD/CO/2008/SN3 DTU 1 epimastigotes after 48 hrs by resazurin dye based assay; type: functional, organism-based; conditions: IRHOD/CO/2008/SN3 DTU 1, 48 h
Outline: (§1)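 Exponential-phase epimastigotes were seeded at 5×10^5 mL^-1 with compounds at 100–0.2 µM (DMSO 0.01% v/v) at 28 °C. After 48 h, resazurin was added for another 24 h. SDS was then added and absorbance read at 570 and 600 nm.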

[2] = system: Trypanosoma cruzi; experiment: Trypanocidal activity against Trypanosoma cruzi IRHOD/CO/2008/SN3 DTU 1 amastigotes infected in African green monkey Vero cells after 72 hrs by Giemsa-staining based microscopic assay; type: functional, organism-based; conditions: IRHOD/CO/2008/SN3 DTU 1, Vero
Outline: (§2)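 Vero cells were seeded at 1×10^4/well on coverslips. After 24 h they were infected with culture-derived trypomastigotes (MOI 1:10, 24 h), then washed. Compounds were added at 100–0.2 µM (DMSO 0.01% v/v) for 72 h at 37 °C, 5% CO2. Slides were methanol-fixed and Giemsa-stained; amastigotes and infected cells were counted over 500 host cells. IC50 was derived by curve fitting; triplicate wells, four separate determinations.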

[3] = Selectivity index, ratio of IC50 for African green monkey Vero cells to IC50 for Trypanosoma cruzi IRHOD/CO/2008/SN3 DTU 1 trypamastigotes derived from infected Balb/c albino mouse; type: toxicity; conditions: read-out: Ratio IC50
Outline: (§3)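 SI is Vero IC50 divided by the IC50 for the stated parasite form. For Vero cytotoxicity, cells were seeded at 1.25×10^4 mL^-1 with compounds at 1000–1 µM, incubated 48 h, then given resazurin for a further 24 h (72 h total), with absorbance read at 570/600 nm. Triplicate, four determinations.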

[4] = Selectivity index, ratio of IC50 for African green monkey Vero cells to IC50 for Trypanosoma cruzi IRHOD/CO/2008/SN3 DTU 1 amastigotes infected in African green monkey Vero cells; type: toxicity; conditions: read-out: Ratio IC50; outline: as §3
[5] = Selectivity index, ratio of IC50 for African green monkey Vero cells to IC50 for Trypanosoma cruzi MHOM/Pe/2011/Arequipa DTU 5 trypamastigotes derived from infected Balb/c albino mouse; type: toxicity; conditions: read-out: Ratio IC50; outline: as §3
[6] = Selectivity index, ratio of IC50 for African green monkey Vero cells to IC50 for Trypanosoma cruzi TINF/CH/1956/Tulahuen DTU 6 epimastigotes; type: toxicity; conditions: read-out: Ratio IC50; outline: as §3
[7] = Selectivity index, ratio of IC50 for African green monkey Vero cells to IC50 for Trypanosoma cruzi MHOM/Pe/2011/Arequipa DTU 5 amastigotes infected in African green monkey Vero cells; type: toxicity; conditions: read-out: Ratio IC50; outline: as §3
[8] = system: Trypanosoma cruzi; experiment: Trypanocidal activity against Trypanosoma cruzi MHOM/Pe/2011/Arequipa DTU 5 trypamastigotes derived from infected Balb/c albino mouse after 24 hrs by resazurin dye based assay; type: functional, organism-based; conditions: MHOM/Pe/2011/Arequipa DTU 5, 24 h
Outline: (§4)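 Bloodstream trypomastigotes taken from mice at peak parasitaemia were seeded at 2×10^6 mL^-1 in RPMI with 10% FBS. Compounds were added at 50–0.2 µM and incubated 24 h at 37 °C, 5% CO2, then with resazurin for 4 h. SDS was added and absorbance read at 570/600 nm. IC50 was fitted; triplicate, four separate determinations.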

[9] = Selectivity index, ratio of IC50 for African green monkey Vero cells to IC50 for Trypanosoma cruzi IRHOD/CO/2008/SN3 DTU 1 epimastigotes; type: toxicity; conditions: read-out: Ratio IC50; outline: as §3
[10] = system: Trypanosoma cruzi; experiment: Trypanocidal activity against Trypanosoma cruzi TINF/CH/1956/Tulahuen DTU 6 epimastigotes after 48 hrs by resazurin dye based assay; type: functional, organism-based; conditions: TINF/CH/1956/Tulahuen DTU 6, 48 h; outline: as §1
[11] = system: Trypanosoma cruzi; experiment: Trypanocidal activity against Trypanosoma cruzi MHOM/Pe/2011/Arequipa DTU 5 amastigotes infected in African green monkey Vero cells after 72 hrs by Giemsa-staining based microscopic assay; type: functional, organism-based; conditions: MHOM/Pe/2011/Arequipa DTU 5, Vero; outline: as §2
[12] = system: Trypanosoma cruzi; experiment: Trypanocidal activity against Trypanosoma cruzi IRHOD/CO/2008/SN3 DTU 1 trypamastigotes derived from infected Balb/c albino mouse after 24 hrs by resazurin dye based assay; type: functional, organism-based; conditions: IRHOD/CO/2008/SN3 DTU 1, 24 h; outline: as §4
[13] = system: Trypanosoma cruzi; experiment: Trypanocidal activity against Trypanosoma cruzi MHOM/Pe/2011/Arequipa DTU 5 epimastigotes after 48 hrs by resazurin dye based assay; type: functional, organism-based; conditions: MHOM/Pe/2011/Arequipa DTU 5, 48 h; outline: as §1
[14] = system: Vero; experiment: Cytotoxicity against African green monkey Vero cells assessed as reduction in cell viability after 72 hrs by resazurin dye based assay; conditions: Chlorocebus sabaeus
Outline: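 Vero monkey kidney cells grown at 37 °C, 5 % CO2, in RPMI with 10 % heat-inactivated FBS. Seeded at 1.25 × 10^4 mL-1 with compound at 1000 to 1 µM (DMSO 0.01 % v/v). After 48 h, resazurin added for a further 24 h, then SDS. Absorbance read at 570/600 nm. IC50 from triplicates in four separate determinations.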

[15] = Selectivity index, ratio of IC50 for African green monkey Vero cells to IC50 for Trypanosoma cruzi MHOM/Pe/2011/Arequipa DTU 5 epimastigotes; type: toxicity; conditions: read-out: Ratio IC50; outline: as §3
[16] = system: Trypanosoma cruzi; experiment: Trypanocidal activity against Trypanosoma cruzi TINF/CH/1956/Tulahuen DTU 6 trypamastigotes derived from infected Balb/c albino mouse after 24 hrs by resazurin dye based assay; type: functional, organism-based; conditions: TINF/CH/1956/Tulahuen DTU 6, 24 h; outline: as §4
[17] = Selectivity index, ratio of IC50 for African green monkey Vero cells to IC50 for Trypanosoma cruzi TINF/CH/1956/Tulahuen DTU 6 trypamastigotes derived from infected Balb/c albino mouse; type: toxicity; conditions: read-out: Ratio IC50; outline: as §3
[18] = system: Trypanosoma cruzi; experiment: Trypanocidal activity against Trypanosoma cruzi TINF/CH/1956/Tulahuen DTU 6 amastigotes infected in African green monkey Vero cells after 72 hrs by Giemsa-staining based microscopic assay; type: functional, organism-based; conditions: TINF/CH/1956/Tulahuen DTU 6, Vero; outline: as §2
[19] = Selectivity index, ratio of IC50 for African green monkey Vero cells to IC50 for Trypanosoma cruzi TINF/CH/1956/Tulahuen DTU 6 amastigotes infected in African green monkey Vero cells; type: toxicity; conditions: read-out: Ratio IC50; outline: as §3

Structure (SMILES) | IC50 [1] | IC50 [2] | selectivity ratio [3] | selectivity ratio [4] | selectivity ratio [5] | selectivity ratio [6] | selectivity ratio [7] | IC50 [8] | selectivity ratio [9] | IC50 [10] | IC50 [11] | IC50 [12] | IC50 [13] | IC50 [14] | selectivity ratio [15] | IC50 [16] | selectivity ratio [17] | IC50 [18] | selectivity ratio [19]
O=C(CCN1CCN(c2ccc(F)cc2)CC1)c1ccc(F)c(F)c1 | 37.6 µM | 51.1 µM | 9.1 | 7.5 | 12.2 | 5.9 | 13.6 | 31.6 µM | 10.3 | 65.5 µM | 28.3 µM | 42.2 µM | 21.4 µM | 385 µM | 18 |  |  |  | 
O=C(CCN1CCN(c2ccc([N+](=O)[O-])cc2)CC1)c1ccc(F)c(Br)c1 | 37.5 µM |  |  |  |  | 13.4 |  |  | 6.8 | 19.1 µM |  |  | 36.5 µM | 256 µM | 7 | 32.1 µM | 8 | 38.7 µM | 6.6
